Measured values pooled from the literature.
MAK: Serine/threonine-protein kinase MAK (MAK, Homo sapiens, UniProt P20794)
MTNR1B: Melatonin receptor type 1B (MTNR1B, Homo sapiens, UniProt P49286)
PDE4D: 3',5'-cyclic-AMP phosphodiesterase 4D (PDE4D, Homo sapiens, UniProt Q08499)

SMILES | target | assay | test system | setting | endpoint | value
O=C1C[C@@H]2OCC=C3CN4CC[C@]56c7ccccc7N1[C@H]5[C@H]2[C@H]3C[C@H]46 | Cyclin-dependent kinase 7, with cyclin H (CDK7, Homo sapiens, UniProt P50613) | enzyme activity, inhibitor, ADP detection | – | 10 µM | inhibition | 38.1%
Nc1ncc(-c2nc(N3CCOCC3)nc(N3CCOCC3)n2)c(C(F)F)n1 | MAK | binding, competition with immobilised ligand | – | 10 µM | remaining binding | 100%
COc1ccc2cccc(C(CO)CNC(=O)CF)c2c1 (stereo not shown) | MTNR1B | cAMP, agonist, TR-FRET | CHO-K1 | 20 min | Emax | 93%
CC(=O)O[C@H]1C[C@H]2[C@@H]([C@H](OC(C)=O)C[C@@H]3CC(NCCCNc4ccnc5cc(Cl)ccc45)CC[C@@]32C)[C@@H]2CC[C@H]([C@H](C)CCCNCCCNc3ccnc4cc(Cl)ccc34)[C@@]12C (mixture of isomers) | Botulinum neurotoxin type A, protease (Clostridium botulinum, UniProt P0DPI0) | enzyme activity, inhibitor | – | 10 µM | inhibition | 99%
CN[C@]1(c2ccccc2Cl)CCCCC1=O | Mitogen-activated protein kinase 1 (MAPK1, Homo sapiens, UniProt P28482) | enzyme activity, inhibitor | – | 30 µM | inhibition | -3%
CN[C@@H](C)[C@H](O)c1ccccc1 | PDE4D | enzyme activity, inhibitor, radiometric | – | 50 µM | inhibition | -7.03%
Cc1nn(C)cc1-c1nc2c(N3CCN(Cc4ccc(Cl)cc4)CC3)c(Cl)cnc2[nH]1 | MAK | binding, competition with immobilised ligand | – | 1 µM | remaining binding | 85%
COc1ccc2[nH]cc(CCNC(=O)CI)c2c1 | MTNR1B | cAMP, agonist, TR-FRET | CHO-K1 | 20 min | Emax | 103%
C[C@@]12C[C@@]3(O)O[C@@H](O1)[C@]1(COC(=O)c4ccccc4)[C@H]3C[C@@]12O[C@@H]1O[C@H](CO)[C@@H](O)[C@H](O)[C@H]1O | PDE4D | enzyme activity, inhibitor, radiometric | – | 50 µM | inhibition | 2.88%
COc1ncccc1-c1cnn2ccc(N3CCN(C(=O)OC(C)C)CC3)nc12 | Non-receptor tyrosine-protein kinase TNK1 (TNK1, Homo sapiens, UniProt Q13470) | binding, competition with immobilised ligand | – | 1 µM | remaining binding | 100%
